# pIC50: −log10 of the molar value.
# How the values were obtained:
# MOLT-4 = test: Antitumor activity was evaluated against leukemia cell line MOLT-4(human acute T lymphoblastic leukemia); type: functional, cell-based
# In short: (§1)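 Exponentially growing leukemia/lymphoma cells resuspended at 1×10⁵ cells/mL in RPMI with serial drug dilutions. Viability by MTT after 4 days at 37 °C. Concentration giving 50% growth inhibition versus untreated controls found by linear regression. Mean of at least three experiments.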
# [1] = test system: Mycobacterium tuberculosis; test: Antibacterial activity was evaluated against Mycobacterium tuberculosis (clinical isolate 1104); type: functional
# In short: (§2)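 Broth microdilution in Middlebrook 7H9 with 0.5% glycerol and 10% OADC, containing serial concentrations of compound (diluted in medium from a DMSO solution). Plates were incubated 9 days at 37 °C, and viable bacteria were read by MTT. MIC is the mean of at least three separate experiments.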
# WIL2-NS = test: Antitumor activity was evaluated against lymphoma cell line Wil2-NS (human splenic B lymphoblastoid cells).; type: functional, cell-based; in short: as §1
# HT-29 = test: Antitumor activity was evaluated against human colon adenocarcinoma cell line HT-29.; type: functional, cell-based
# In short: (§3)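 Solid-tumour and KB lines: exponentially growing cells seeded at 5×10⁴ cells/mL, allowed to adhere 16 h, then serial drug dilutions added. Viability by MTT after 4 days. Growth expressed as % of untreated controls, 50% inhibitory concentration by linear regression. Untreated cells undergo at least three rounds of multiplication.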
# IMR-32 = test: Antitumor activity was evaluated against human neuroblastoma cell line IMR-32.; type: functional, cell-based; in short: as §3
# CCRF-CEM = test: Antitumor activity was evaluated against leukemia cell line CCRF-CEM(human acute T lymphoblastic leukemia).; type: functional, cell-based
# In short: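 Exponentially growing leukemia/lymphoma cells resuspended at 1×10⁵ cells/mL in RPMI with serial drug dilutions. Viability by MTT after 4 days at 37 °C. Mean of at least three experiments.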
# CHO-K1 = test: Antitumor activity was evaluated against Chinese hamster ovary carcinoma cell line CHO-K1.; type: functional, cell-based; conditions: Cricetulus griseus; in short: as §3
# Salmonella = test: Antibacterial activity was evaluated against salmonella.; type: functional
# In short: (§4)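 Recent clinical isolates grown in nutrient broth, pH 7.2, inoculum 10³ bacterial cells/tube, with serial compound dilutions. […] Mean of at least three separate experiments.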
# Mycobacterium = test: Antibacterial activity was evaluated against MAC (Mycobacterium Avium Complex ); type: functional
# In short: (§5)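 Mycobacterial suspension (turbidity of 1 McFarland standard, 10⁸ CFU/mL) added to Middlebrook 7H9 with 0.5% glycerol, 10% OADC and serial compound dilutions. Incubated at 37 °C, 1 day for M. smegmatis and M. fortuitum, 9 days for MAC. Viable mycobacteria counted by MTT. MIC given as mean of at least three separate experiments.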
# Streptococcus = test: Antibacterial activity was evaluated against streptococcus.; type: functional; in short: as §4
# 5637 = test: Antitumor activity was evaluated against human bladder carcinoma cell line 5637.; type: functional, cell-based; in short: as §3
# Candida tropicalis = test: Antimycotic activity against Candida paratropicalis was evaluated. MIC was defined as compound concentration at which no macroscopic signs of fungal growth were detected.; type: functional
# In short: (§6)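 Yeast inocula from 30 h Sabouraud dextrose broth cultures at 37 °C, diluted to 5×10³ cells/mL. Dermatophyte inocula from 5-day cultures, homogenized and diluted to 0.05 OD₅₉₀/mL. Inocula added to medium with serial dilutions, incubated at 37 °C, read visually at 2 days (yeast) or 3 days (dermatophytes). Mean of at least three experiments.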
# ACHN = test: Antitumor activity was evaluated against human renal adenocarcinoma cell line ACHN.; type: functional, cell-based; in short: as §3
# Candida parapsilosis [2] = test: Antimycotic activity against Candida parapsilosis was evaluated. MIC was defined as compound concentration at which no macroscopic signs of fungal growth were detected.; type: functional; conditions: Lodderomyces parapsilosis; in short: as §6
# HeLa = test: Antitumor activity was evaluated against human cervix carcinoma cell line HeLa.; type: functional, cell-based; in short: as §3
# Aspergillus fumigatus = test: Antimycotic activity against Aspergillus fumigatus was evaluated as compound minimum inhibitory concentration at which no macroscopic signs of fungal growth were detected.; type: functional
# Staphylococcus = test: Antibacterial activity was evaluated against staphylococcus; type: functional; in short: as §4
# Cryptococcus neoformans = test: Antimycotic activity against Cryptococcus neoformans was evaluated. MIC was defined as compound concentration at which no macroscopic signs of fungal growth were detected.; type: functional; in short: as §6
# L1210 = test: Antitumor activity was evaluated against leukemia cell line L1210 (mouse leukemia).; type: functional, cell-based; in short: as §1
# [3] = test system: Mycolicibacterium smegmatis; test: Antibacterial activity was evaluated against Mycobacterium smegmatis; type: functional; in short: as §5
# CCRF-SB = test: Antitumor activity was evaluated against leukemia cell line CCRF-SB(human acute B lymphoblastic leukemia).; type: functional, cell-based; in short: as §1
# MT4 = test: Antitumor activity was evaluated against leukemia cell line MT-4(human CD4+ T cells expressing the TAT gene of HTLV-1).; type: functional, cell-based; in short: as §1
# [4] = test system: Mycobacterium tuberculosis; test: Antibacterial activity was evaluated against Mycobacterium tuberculosis (ATCC); type: functional; in short: as §2
# Candida albicans = test: Antimycotic activity against Candida albicans was evaluated as minimum inhibitory concentration of compound at which no macroscopic signs of fungal growth were detected; type: functional; in short: as §6
# Shigella = test: Antibacterial activity was evaluated against shigella.; type: functional; in short: as §4
# Trichophyton benhamiae = test: Antimycotic activity against Trichophyton mentagrophytes was evaluated. MIC was defined as compound concentration at which no macroscopic signs of fungal growth were detected.; type: functional, Arthroderma benhamiae; in short: as §6
# [5] = test system: Mycolicibacterium fortuitum; test: Antibacterial activity was evaluated against Mycobacterium fortuitum.; type: functional; in short: as §5
# Lymphoblastoid cell = test: Cytotoxicity was evaluated against lymphoblastoid cell line.; type: functional; conditions: Homo sapiens
# Homo sapiens [6] = species on record: Homo sapiens; test: In vitro Antiproliferative activity against peripheral blood lymphocytes (PBL) after stimulating PBL with PHA and then resuspending in IL-2-containing medium in the presence of compound.; type: functional
# In short: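 PBL from HIV-negative donors, isolated on Ficoll-Hypaque and rested overnight. Stimulated with PHA 2.5 μg/mL for 24 h, diluted to 1×10⁵ cells/mL in medium with PHA, IL-2 50 U/mL and compound. Viable cells counted after 6 days. Mean ±SD of three experiments.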
# Candida parapsilosis [7] = test: Antimycotic activity against Candida parapsilosis was evaluated as compound concentration at which no macroscopic signs of fungal growth were detected; type: functional; conditions: Lodderomyces parapsilosis; in short: as §6
# Homo sapiens [8] = species on record: Homo sapiens; test: In vitro Antiproliferative activity against peripheral blood lymphocytes (PBL) by treating PBL with compound for 3 days, then stimulating with PHA and then resuspending in compound free medium.; type: functional; conditions: 72 h
# In short: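 Resting donor PBL held at 1×10⁶ cells/mL and treated with compound for up to 3 days, then washed. Stimulated with PHA for 24 h, diluted to 1×10⁵ cells/mL in drug-free medium with PHA and IL-2. Viability read after 6 days at 37 °C. Mean ±SD of three experiments.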
# KB [9] = test: Antiproliferative activity against drug-resistant tumor cell line KB7D.; type: functional, cell-based; conditions: Homo sapiens; in short: as §3
# KB [10] = test: Antiproliferative activity against drug-resistant tumor cell line KBV20C.; type: functional, cell-based; conditions: Homo sapiens; in short: as §3
# KB [11] = test: Antiproliferative activity against drug-resistant tumor cell line KBCamp.; type: functional, cell-based; conditions: Homo sapiens; in short: as §3
# KB [12] = test: Antiproliferative activity against drug-resistant tumor cell line KBMDR.; type: functional, cell-based; conditions: Homo sapiens; in short: as §3
# KB [13] = test: Antiproliferative activity against drug-resistant tumor cell line KBwt.; type: functional, cell-based; conditions: Homo sapiens; in short: as §3
SMILES,pIC50 (MOLT-4),pIC50 (WIL2-NS),pIC50 (HT-29),pIC50 (IMR-32),pIC50 (CCRF-CEM),pIC50 (CHO-K1),MIC (Salmonella) [µM],MIC (Streptococcus) [µM],pIC50 5637,MIC (Candida tropicalis) [µM],pIC50 (ACHN),pIC50 (HeLa),MIC (Aspergillus fumigatus) [µM],MIC (Staphylococcus) [µM],MIC (Cryptococcus neoformans) [µM],pIC50 (L1210),pIC50 (CCRF-SB),pIC50 (MT4),MIC (Candida albicans) [µM],MIC (Shigella) [µM],other results
O=Nc1c2ccccc2n2nnc3ccccc3c12,5.64,5.36,4.30,5.48,5.15,4.35,25,0.8,5.38,19,4.92,5.00,19,0.8,3.1,4.92,5.13,5.85,19,25,MIC [1]: 7.4 µM; MIC (Mycobacterium): 1.2 µM; MIC (Candida parapsilosis [2]): 19 µM; MIC [3]: 2.5 µM; MIC [4]: 4.6 µM; MIC (Trichophyton benhamiae): 9.4 µM; MIC [5]: > 5 µM
Cc1ccc2nnn3c4ccccc4c(N=O)c3c2c1,6.30,6.10,5.51,5.55,6.30,5.19,> 200,0.8,5.72,> 200,5.06,5.02,> 200,0.4,> 200,5.77,6.15,5.89,> 200,> 200,MIC [1]: 9.2 µM; CC50 (Lymphoblastoid cell): 0.9 µM; MIC (Mycobacterium): 5 µM; CC50 (Homo sapiens [6]): 0.5 µM; MIC (Candida parapsilosis [7]): > 200 µM; CC50 (Homo sapiens [8]): 0.6 µM; MIC [3]: > 5 µM; MIC [4]: 9.3 µM; MIC (Trichophyton benhamiae): > 200 µM; MIC [5]: > 5 µM
COc1ccc2c(c1)c(N=O)c1c3ccccc3nnn21,5.89,5.43,< 4.30,5.64,5.14,< 4.30,> 200,0.1,5.22,> 200,4.85,4.96,> 200,0.2,> 200,4.89,5.30,5.96,> 200,> 200,MIC [1]: 4.5 µM; MIC (Mycobacterium): 2.5 µM; MIC (Candida parapsilosis [7]): > 200 µM; MIC [3]: > 5 µM; MIC [4]: 5.3 µM; MIC (Trichophyton benhamiae): > 200 µM; MIC [5]: > 5 µM
O=Nc1c2cc(Cl)ccc2n2nnc3ccccc3c12,6.70,6.70,5.89,6.10,7.10,5.80,> 200,0.8,6.52,> 200,5.59,5.57,> 200,0.4,> 200,6.15,6.40,6.30,> 200,> 200,pIC50 (KB [9]): 5.77; MIC [1]: > 10 µM; CC50 (Lymphoblastoid cell): 0.35 µM; MIC (Mycobacterium): 0.6 µM; pIC50 (KB [10]): 5.68; CC50 (Homo sapiens [6]): 0.2 µM; MIC (Candida parapsilosis [7]): > 200 µM; CC50 (Homo sapiens [8]): 0.9 µM; pIC50 (KB [11]): 5.72; pIC50 (KB [12]): 5.96; MIC [3]: > 5 µM; MIC [4]: 4.7 µM; MIC (Trichophyton benhamiae): > 200 µM; pIC50 (KB [13]): 5.74; MIC [5]: > 5 µM
O=Nc1c2cc([N+](=O)[O-])ccc2n2nnc3ccccc3c12,5.18,4.92,4.74,4.92,5.09,4.38,> 200,0.09,4.54,22,< 4.30,4.80,> 200,0.09,7.4,5.04,4.96,5.92,66,> 200,MIC (Candida parapsilosis [7]): 66 µM; MIC (Trichophyton benhamiae): 66 µM; MIC [5]: > 5 µM
O=Nc1c2ccccc2n2nnc3ccc(Cl)cc3c12,5.70,5.57,4.62,5.64,5.30,4.51,> 200,0.1,5.68,150,4.96,5.27,9.4,0.05,0.8,5.13,5.15,5.77,150,> 200,MIC [1]: 1.6 µM; MIC (Mycobacterium): 2.5 µM; MIC (Candida parapsilosis [7]): 19 µM; MIC [3]: 4.2 µM; MIC [4]: 1.8 µM; MIC (Trichophyton benhamiae): 9.4 µM; MIC [5]: > 5 µM

# Reference: ChEMBL document CHEMBL1132294, “Derivatives of the new ring system indolo[1,2-c]benzo[1,2,3]triazine with potent antitumor and antimicrobial activity” (J Med Chem, 1999)
